For the assay, the system named is Mus musculus. Kind of assay: Antiinflammatory activity in zymosan-induced C57BL/6 mouse pleurisy model assessed as reduction in protein extravasation in thoracic cavity at 10 to 50 mg/kg, po administered 1 hr prior to zymosan challenge measured after 4 hrs. The assay is classed as functional, organism-based. A digest of the protocol: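 Oral pretreatment 1 h before intrathoracic zymosan (100 μg/cavity in 100 μL saline). Cavities washed at 4 h with 1 mL PBS/10 mM EDTA. Total leukocytes counted on a particle counter, differentials from May-Grünwald-Giemsa cytospins (×10^6/cavity). Supernatant after 400g 10 min assayed for total protein by Bradford.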

The structures appear in SMILES notation. The source made the active and inactive calls. No cut-off for these calls is given here.

Take `COC(=O)c1cc(O)c(O)c(O)c1` [GALLIC ACID METHYL ESTER]: the outcome was Active.

The record behind these values is ChEMBL document CHEMBL3853307, “Anti-inflammatory Effect of Methyl Gallate on Experimental Arthritis: Inhibition of Neutrophil Recruitment, Production of Inflammatory Mediators, and Activation of Macrophages” (J Nat Prod, 2016).
